Only some compounds are listed: those with a hit (about 3.8% of all), similar ones and a draw of the others.
HSF-1 act: HSF-1 activators, primary screen, NIH3T3-HGL cells, MG132 stress, luminescence, single point; NIH3T3-HGL HSF-1 luciferase reporter, 8 h; 100% = twice DMSO control signal; activation, % at 9 µM; 1.7% of 300,000 active; AID 504408, 2011;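 active means mean replicate activation of at least 50% with a set share of replicates each reaching 50%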
HSP90 refold inh: HSP90 inhibitors, primary screen, cell lysate, luminescence. Heat shock protein HSP 90 (rabbit reticulocyte lysate; luciferase refolding). Rabbit reticulocyte lysate, luciferase refolding luminescence, 3 h. inhibition, % at 5.6 µM. 0.91% of 290,000 active. AID 1789, 2009;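 active means inhibition above the screen-wide mean plus 3 SD, computed separately per campaign, cut at about 16% in these data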;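 further: inhibitors lower the luminescence because luciferase stays unfolded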
Lipid droplet: inhibitors of hepatocyte lipid droplet formation, primary screen, imaging, high-throughput imaging, BODIPY stain. inhibition, % at 6.5 µM. AML12 mouse hepatocytes, oleate lipid droplets. AID 1656, 2009. 0.4% of 240,000 active;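 active means lipid droplet intensity inhibited by at least 50%, with more than 500 cells counted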
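Material – mouse AML12 hepatocyte cell line, fixed after treatment · Compound dosing – one dose, 6.5 µM compound · Times – compound with oleate, overnight · Measured by – Image-based BODIPY and DAPI two-channel analysis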
HSF1 inhib: HSF1 inhibitors in luciferase reporter cells, primary screen, cell-based, NIH3T3, luminescence; NIH3T3-HGL HSE-luciferase, MG132-induced, luminescence 8 h; active compounds read low; activity change, negative = inhibition, % at 7.5 µM (by protocol); 0.77% of 300,000 active; AID 2098, 2009;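 active means more than half of replicate wells show activity change below -50%, luminescence cut by over half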;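 further: luciferase reports HSF-1 transcriptional activity via heat shock element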
HCV NS3 hel inh: inhibitors of HCV NS3 helicase, primary screen, biochemical, Cy5 molecular beacon fluorescence. NS3 helicase DNA unwinding. AID 1800, 2009. inhibition, % at 10.9 µM. Hepatitis C virus NS3 helicase. 0.56% of 290,000 active;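 active means inhibition above the mean of all tested compounds plus 3 SD, set per campaign, cut at about 35% in these data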
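Control set: DMSO versus 110 µM thioflavine S; Material: NS3 helicase fragment of HCV; Measured by: Cy5 fluorescence at 0 and 60 min, beacon hairpin quenching; Read-out basis: percent inhibition from t60/t0 fluorescence ratio; Times: reaction time 60 min, 25 °C; Repeats: single replicate; Compound dosing: single dose, 10.9 µM nominal final, DMSO 0.8% final.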
A number is an active result; . = inactive; / = not tested or not shown; ! = not confirmed by another sample.

SMILES	HSF-1 act	HSP90 refold inh	Lipid droplet	HSF1 inhib	HCV NS3 hel inh
COCC1CCCC1OS(N)(=O)=O (stereo not drawn)	.	.	.	.	.
Cc1ccc(NC(=O)c2cc(-n3cnnc3)ccc2Cl)cc1	.	.	.	.	.
Cc1ccc2nc(-c3sc4nc(C)ccc4c3N)[nH]c2c1	.	.	.	.	.
CC(=O)c1cc(C)ccc1OC(=O)CN1C(=O)c2ccccc2C1=O	.	.	.	.	.
O=S(=O)(NCc1ccccc1)c1ccccc1Br	.	/	.	.	/
Cc1ccc(C(=O)c2cc3ccccc3o2)cc1[N+](=O)[O-]	64	.	.	.	.
CC12CC(c3ccccc3O1)C(C(=O)NCc1ccccc1)C(=O)N2 (stereo not drawn)	.	.	/	-71	.
O=C1/C(=C\c2ccc(Br)o2)Cc2ccccc21	59	.	.	.	.
COc1ccc(N2Cc3ccccc3C2=O)cc1	54	.	.	.	.
Cc1nn2c(CN(C(=O)CN3CCOCC3)c3ccccc3)nnc2c2ccccc12	.	.	.	-56	.
CSc1ccc(C2C(C#N)=C(N)N(c3ccccc3)C3=C2C(=O)CCC3)cc1 (stereo not drawn)	58	.	.	.	.
OC(CNCCc1ccc(Cl)cc1)COc1cc(Cl)ccc1Cl (stereo not drawn)	.	.	/	.	.
O=c1cc(CSc2ccc(Cl)cc2)nc(-c2ccccn2)[nH]1	136	.	/	.	.
O=C(Cn1ccc2cc(S(=O)(=O)N3CCCC3)ccc21)NCCc1ccccc1	.	.	.	.	.
Cc1cccc(-c2cccc(NC(=O)C3CCCN(C(=O)c4cccnc4)C3)c2)c1 (stereo not drawn)	67	.	.	.	.
Cc1sc(NC(=O)c2ccccc2)c(C#N)c1-c1ccccc1	57.2	.	.	.	.
Cc1ccc(-n2ncc3c2CC(C)(C)CC3NC(=O)CCc2c(C)noc2C)cc1 (stereo not drawn)	.	.	.	.	.
CCOC(=O)c1c(NC(=O)c2c(C(=O)O)cccc2[N+](=O)[O-])sc2c1CCCC2	.	.	.	.	.
O=c1cc(-c2c(F)c(F)c(F)c(F)c2F)oc2c(F)c(F)c(F)c(F)c12	.	.	.	-94	.
Cc1nc(Nc2nc(CSc3nc4ccccc4[nH]3)cc(=O)[nH]2)nc2ccccc12	.	.	.	.	.
Cc1ccc(C)c(NS(=O)(=O)c2c(C)nc3sccn3c2=O)c1	.	.	.	.	.
Cn1nc(C(F)(F)F)c(-c2ccccc2)c1NC(=O)c1nccnc1C(=O)O	.	.	.	.	.
O=C(Nc1ccccc1)c1ccc(S(=O)(=O)Nc2cccc(O)c2)cc1	.	.	.	.	.
CCOC(=O)/C=C/C(=O)N1CCN(C(=O)/C=C/C(=O)OCC)CC1	.	.	.	.	.
Cc1ccc2c(c1)c(C)c(C)n2CC(O)Cn1nnc2ccccc21 (stereo not drawn)	.	.	/	-89	.
SMILES	HSF-1 act	HSP90 refold inh	Lipid droplet	HSF1 inhib	HCV NS3 hel inh
COc1ccc(/C=C/S(=O)(=O)NCc2ccccc2)cc1OC	.	.	.	.	.
O=C(Nc1ccc(Cl)cc1)N1CCc2ccccc2C1	80	.	.	.	.
N#C/C(=C\c1ccccc1)C(=O)Nc1ccccn1	.	.	.	.	.
O=C(N/N=C/c1ccc[nH]1)c1ccc(COc2cccc3cccnc23)cc1	.	.	.	-69	.
COc1ccc(CCNc2oc(-c3ccccc3OC)nc2C#N)cc1OC	.	.	.	.	.
Fc1cccc(Nc2ncnc3c2cnn3-c2ccccc2)c1	53	/	.	.	/
O=C(NCC1CCCO1)c1nn2c(C(F)(F)F)cc(-c3ccco3)nc2c1Cl (stereo not drawn)	.	.	.	.	.
Cc1ccc(-n2ncc3c(NCc4cccnc4)ncnc32)cc1C	55	.	.	.	.
CN(C)S(=O)(=O)c1ccc(NC(=O)CSc2nc3ccccc3n2-c2ccccc2)cc1	.	.	.	.	.
CCOC(=O)CSC1=C(C#N)C(c2ccccc2OC)CC(=O)N1 (stereo not drawn)	.	.	/	.	.
CCOc1ccccc1C(=O)N[C@H](C(=O)Nc1cc(S(=O)(=O)N(C)C)ccc1OC)C(C)C	.	.	.	.	.
Cc1ccc(NC(=O)Nc2ccc(C(=O)N3CCOCC3)cc2)cc1	.	.	.	.	.
COc1ccc(-c2ccc(SCC(=O)Nc3cc(C)on3)nn2)cc1OC	.	.	.	.	.
Cc1ccc(C(=O)Nc2cccc(-c3cnc4ccccc4n3)c2)cc1	.	.	/	-61	.
c1ccc2c(c1)nnn1c3ccccc3nc21	62	.	/	.	.
O=C(N/N=C/c1cn(-c2ccccc2)nc1-c1cc2ccccc2o1)c1c[nH]c2ccccc12	.	.	52	.	.
COc1ccc(CC(=O)Nc2cc(C)on2)cc1	.	.	.	-91.2	.
COc1cccc(OCc2cc(C(=O)N(C)CCOc3ccc(C)cc3)no2)c1	57	.	.	.	.
CC(/C=N/NC(=O)c1ccncc1)=C\c1ccccc1	.	.	/	.	.
COc1ccc(CCNC(=O)Nc2cccc([N+](=O)[O-])c2)cc1OC	71	.	.	.	.
O=[N+]([O-])c1ccc(O)c2cccnc12	.	.	.	.	.
Cc1cccc(N2C(=O)CC(N3CCC(c4nc5ccccc5[nH]4)CC3)C2=O)c1 (stereo not drawn)	.	.	.	.	.
Cn1c(N2CCOCC2)nc(-c2ccccc2)c1-c1ccccc1	.	.	/	-71	.
O=C(O)c1ccc(N=Nc2c(O)[nH]c3ccccc23)cc1	.	41	.	.	.
COC(=O)/C(=C/c1ccco1)NC(=O)c1ccccc1	.	.	.	.	.
SMILES	HSF-1 act	HSP90 refold inh	Lipid droplet	HSF1 inhib	HCV NS3 hel inh
Cc1ccc(C2Nc3ccc4ccccc4c3C3=C2C(=O)CC(C)(C)C3)o1 (stereo not drawn)	86	.	.	.	.
COc1ccc(C(C)=O)cc1COc1ccc(F)cc1	.	.	.	.	.
COc1ccc(NC(=O)c2cc3cc(OC)ccc3oc2=N)cc1	.	.	.	-53	.
CCOc1ccc(NC(=O)CN2C(=O)/C(=C3\SC(=S)N(C4CCS(=O)(=O)C4)C3=O)c3ccccc32)cc1 (stereo not drawn)	/	20	.	/	.
O=C(Oc1ccc2c(c1)OCO2)c1cc2c(s1)CCC2	81	.	/	.	.
O=C1c2ccccc2C(=O)N1CCOc1ccccc1	125	.	/	.	.
C/C(=N\NC(=O)c1nnn(-c2nonc2N)c1-c1ccc2c(c1)OCO2)c1ccc(C)cc1	.	.	.	.	.
O=C(CSc1n[nH]c(=O)[nH]c1=O)NC1CCCCC1	.	17	.	.	.
O=C(N/N=C/c1ccc(Cl)cc1Cl)c1cccc(F)c1	56	.	/	.	.
C=CCN(C(=O)CCC(=O)Nc1cc(C)on1)C(C(=O)NC(C)(C)C)c1cccc(OC)c1OC (stereo not drawn)	83	.	/	.	.
CCc1ccc(NC(=O)C2C3CCC(O3)C2C(=O)O)cc1 (stereo not drawn)	.	.	.	-70.0	.
